Assay outcomes: PubChem BioAssay, several laboratories
PAFAH1B2 FP inh: PAFAH1B2 enzyme inhibitors, primary screen, biochemical, fluorescence polarization, human. inhibition, % at 3.39 µM. AID 492953, 2010. 1.2% of 340,000 active. recombinant PAFAH1B2, FP-rhodamine activity probe;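 active means inhibition above the mean of all tested compounds plus 3 SD, cut at about 24% in these data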;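 further: 0% = enzyme with DMSO and 100% = wells lacking PAFAH1B2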
Target sequence (P68402 whole entry, looked up): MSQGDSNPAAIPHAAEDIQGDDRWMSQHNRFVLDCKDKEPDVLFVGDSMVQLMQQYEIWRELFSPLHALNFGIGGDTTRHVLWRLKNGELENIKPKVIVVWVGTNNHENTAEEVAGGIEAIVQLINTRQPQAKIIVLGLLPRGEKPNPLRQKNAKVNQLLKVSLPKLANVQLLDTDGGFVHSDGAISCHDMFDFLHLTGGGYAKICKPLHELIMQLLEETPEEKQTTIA
PAFAH2 inh: PAFAH2 enzyme inhibitors, primary screen, biochemical, fluorescence polarization, human; 0.99% of 340,000 active; Platelet-activating factor acetylhydrolase 2, cytoplasmic (Homo sapiens), Q99487; inhibition, % at 3.39 µM; recombinant PAFAH2, FP-rhodamine activity probe;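 active means inhibition above the mean over all tested compounds plus 3 SD, cut at about 30% in these data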;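 further: inhibitors block probe labeling of enzyme so polarization drops; 0% = enzyme with DMSO and 100% = wells lacking PAFAH2 protein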
PAFAH1B3 inh: PAFAH1B3 enzyme inhibitors, primary screen, biochemical, fluorescence polarization, human; recombinant PAFAH1B3, FP-rhodamine probe; AID 492972, 2010; Platelet-activating factor acetylhydrolase IB subunit alpha1 (Homo sapiens), Q15102; 0.28% of 340,000 active; inhibition, % at 3.39 µM;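 active means inhibition above the screen-wide average of all tested compounds plus 3 SD, cut at about 25% in these data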;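 further: 0% = enzyme with DMSO only and 100% = wells lacking PAFAH1B3 protein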
Target sequence (Q15102 whole entry, looked up): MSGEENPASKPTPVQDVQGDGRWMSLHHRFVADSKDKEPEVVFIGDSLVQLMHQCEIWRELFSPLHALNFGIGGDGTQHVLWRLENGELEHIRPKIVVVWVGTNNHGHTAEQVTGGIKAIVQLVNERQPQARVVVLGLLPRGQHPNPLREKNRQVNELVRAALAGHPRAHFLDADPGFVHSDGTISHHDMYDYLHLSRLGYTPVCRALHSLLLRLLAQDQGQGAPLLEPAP
Apaf1 inhib: inhibitors of human Apaf-1 apoptosome, primary screen, biochemical, DEVD-Rh110 fluorescence, uHTS. 0.71% of 330,000 active. Apoptotic protease-activating factor 1 (Homo sapiens), O14727. reconstituted apoptosome caspase-3 activity. inhibition, % at 20 µM; active means inhibition of at least 40% at 20 µM;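 further: plate controls were DMSO wells for no effect and DEVD-CHO caspase inhibitor wells for full effect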
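Material: cell-free apoptosome with Apaf-1, procaspase-3 and caspase-9; Buffer or medium: Hepes pH 7.5 with detergent and BSA; Reagent: cytochrome c trigger plus (Z-DEVD)2-Rh110 caspase-3 substrate; Times: compound with Apaf-1, dATP, procaspase-3 30 min, then 50 min reaction, room temperature; Technique: Rh110 fluorescence intensity.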
TDP2 inh: human TDP2 enzyme inhibitors, primary screen, biochemical, epi absorbance, recombinant enzyme; AID 720702, 2013; 0.34% of 370,000 active; Tyrosyl-DNA phosphodiesterase 2 (Homo sapiens), O95551; T5PNP hydrolysis, p-nitrophenol absorbance 415 nm; inhibition, % at 12.8 µM;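 active means inhibition above the mean of all tested compounds plus 3 SD, set per campaign, cut at about 25% in these data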;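 further: 0% = DMSO with enzyme and 100% = buffer with substrate but no TDP2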
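Test system: human TDP2 enzyme; Input: 120 nM TDP2 per well; Buffer or medium: Mg2+-containing Tris-HCl buffer, pH 7.5; Reagent: 5 mM T5PNP; Dosing: 12.8 µM single point, 1% DMSO; Incubation: reaction 2 h, 37 °C; Detection: p-Nitrophenol epi absorbance; Read-out: % inhibition relative to enzyme-containing and enzyme-free wells; Replicates: single well per compound.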
* hit, by the source's call; . = not tested or not shown. This is a sample that favours compounds with a hit; in the whole collection about 2.3% have one here.

SMILES	PAFAH1B2 FP inh	PAFAH2 inh	PAFAH1B3 inh	Apaf1 inhib	TDP2 inh
O=C(Cc1cn(Cc2ccccc2)c2ccccc12)Nc1ccc(Nc2cccnc2)c(Br)c1	.	.	.	.	3.3
Cc1ccc(C(=O)C2CCN(CC(=O)N3CCCC3)CC2)cc1	.	.	.	.	-1.5
Cc1ccc(Nc2cnn(C34CC5CC(CC(CC(=O)O)(C5)C3)C4)c(=O)c2Cl)cc1C	1.4	9.0	6.7	4.8	2.7
CC(=O)c1ccc(NC(=O)COC(=O)C2C3CC4OC(=O)C2C4C3)cc1 (stereo not drawn)	-5.5	25.3	6.0	2.1	-4.8
COC(=O)C/C=C/[C@@H](C)[C@H](NC(=O)OCC(Cl)(Cl)Cl)c1ccc(-c2ccccc2)cc1	.	.	.	.	8.4
COc1ccc(Cn2c(O)c(C=Nc3ccccc3C(=O)O)c3ccccc3c2=O)cc1	4.1	37.0*	10.1	24.8	2.1
COC(=O)[C@]12C[C@H](CC(=O)NCCC(C)C)C(=O)N(Cc3ccco3)C1=C[C@H](C1CCCC1)O[C@@H]2C	.	.	.	.	-2.3
O=S1(=O)CCOC[C@H](Cc2ccccc2)N1Cc1ccc(F)cc1	32.7*	-0.1	5.0	13.1	4.3
COc1cc(OC)c(C2CC(=O)N3CN(c4ccccc4C)CSC3=C2C#N)cc1OC (stereo not drawn)	.	.	.	66.2*	-3.2
CCCCNC(=O)NS(=O)(=O)c1ccc(NC(=O)CSc2nnc(-c3cccs3)n2-c2ccc(OC)cc2)cc1	.	.	.	.	2.0
CCCCC1O[C@@H](C)[C@@H]2CN3CCc4c([nH]c5ccccc45)[C@@H]3C[C@@H]2N1C (stereo partly drawn)	.	.	.	.	-7.1
O=C(NCc1ccco1)Nc1c(Cl)cc(Cl)cc1Cl	.	.	.	.	0.9
Clc1ccc(CCNc2nc3ccccc3s2)cc1	27.0*	10.2	1.5	24.9	-2.9
C=CCOc1ccc(/C=C/C(=O)OCC(=O)NCCc2ccccc2)cc1	-2.3	28.1	-1.8	11.6	-2.7
Cc1ccc(NC(=O)OCCCN2C(=O)CCC23CCC(C)CC3)cc1C (stereo not drawn)	.	.	.	.	10.0
NC1=NC[C@H](Cc2ccc(O)cc2)N1CCCCC1CCCCC1	5.2	-0.6	-1.4	52.7*	-11.2
CCOc1cc(/C=C(/C#N)c2ccc(F)cc2)ccc1OCc1ccc(C(=O)O)o1	31.9*	-5.1	-1.0	-0.5	-7.2
CCOc1ccc(-n2c(SCC(=O)c3ccc4ccccc4c3)nnc2-c2ccc(OC)cc2)cc1	.	.	.	.	-5.3
COC(=O)[C@]12C[C@H](CC(=O)NCCCCc3ccccc3)C(=O)N(CCC3=CCCCC3)C1=C[C@H](COCc1ccccc1)O[C@@H]2C	.	.	.	.	-2.8
CC(=O)N1CCc2c(sc(NC(=O)c3cccc(N4C(=O)CCC4=O)c3)c2C(N)=O)C1	1.6	-5.4	7.5	57.0*	5.8
Cn1nccc1C(=O)Nc1ccn(C23CC4CC(CC(C4)C2)C3)n1	24.4*	-1.6	1.5	5.4	-1.9
CN(C)S(=O)(=O)c1cccc(COC(=O)c2ccc(Cl)cc2O)c1	3.7	2.0	0.1	1.7	-15.6
C[C@H](CO)N1C[C@H](C)[C@@H](CN(C)S(=O)(=O)c2ccc(F)cc2)Oc2c(NC(=O)Nc3ccc(C(F)(F)F)cc3)cccc2C1=O	24.3*	-30.1	-24.2	14.7	1.6
O=C1NC(=O)/C(=C\c2ccc(Br)o2)S1	1.4	0.4	7.2	8.6	0.3
CC(NC(=O)CN1C(=O)NC(Cc2ccccc2)(Cc2ccccc2)C1=O)C12CC3CC(CC(C3)C1)C2 (stereo not drawn)	72.5*	10.1	-2.7	17.5	-3.4
SMILES	PAFAH1B2 FP inh	PAFAH2 inh	PAFAH1B3 inh	Apaf1 inhib	TDP2 inh
CC(NS(=O)(=O)c1ccccc1Cl)C1CC2CCC1C2 (stereo not drawn)	26.1*	-8.9	0.3	30.3	-17.1
C[C@H]1CN([C@@H](C)CO)C(=O)c2cccc(NC(=O)Nc3ccc(C(F)(F)F)cc3)c2O[C@@H]1CN(C)S(=O)(=O)c1ccc(Cl)cc1	2.6	-28.8	-41.5	17.8	-8.1
O=S1(=O)CC2c3ccc(F)cc3CN2CN1C1CCCC1 (stereo not drawn)	.	.	.	.	-6.1
COc1ccccc1CC(=O)NC12CC3CC(CC(C3)C1)C2	0.0	0.5	3.6	-9.0	-11.1
CCOC(=O)[C@]12CCCCC/C=C\1N(Cc1ccc(OC)cc1)C(=O)[C@H]2CC(=O)NCCCCc1ccccc1	.	.	.	.	2.4
CCCCCCCCN1C(=O)[C@@H](CC(=O)NCC2CCCCC2)C[C@@]2(C(=O)OC)C1=C[C@H](COCc1ccccc1)O[C@@H]2C	.	.	.	.	-7.6
O=C(O)CCCN1C(=O)/C(=C/C=C/c2ccco2)SC1=S	5.6	31.9*	11.8	37.4	5.5
O=c1[nH][nH]c2c(N=Cc3ccccc3O)ccc(F)c12	40.5*	62.2*	61.2*	.	.
O=C(Nc1ccc2nsnc2c1)C1CC1	-1.7	3.5	-0.9	0.2	-5.7
Cc1sc(N(C(=O)CCc2ccccc2)c2ccc(C(=O)O)cc2)nc1-c1ccccc1	34.3*	3.8	6.5	16.2	0.2
O=C(N/N=C/c1ccccc1F)NC12CC3CC(CC(C3)C1)C2	7.8	16.3	4.1	33.5	-21.9
CCNC(=O)COC(=O)/C=C/c1ccccc1[N+](=O)[O-]	-1.2	10.6	3.0	3.3	-1.4
CCOc1ccc(NC(=O)C23CC4CC(C2)CC(c2ccccc2)(C4)C3)cc1	26.7*	4.9	8.0	13.3	1.0
O=C(Nc1ccccc1)Nc1cccc2ccccc12	2.9	-1.4	13.7	-19.5	9.5
Nc1[nH]c(C(=O)c2ccccc2)c(-c2ccc(F)cc2)c1C(=O)c1c[nH]c2ccccc12	.	.	.	.	-4.4
O=C(O)c1ccc(Cl)c(S(=O)(=O)N(Cc2ccccc2)c2ccccc2Cl)c1	28.3*	12.4	6.5	8.6	20.6
O=C(Nc1c(-c2ccccc2)[nH][nH]c1=O)c1ccc(-c2ccccc2)cc1	.	.	.	.	6.2
CCC(C)N(C(=O)CSc1nnc(-c2cccnc2)n1C1CCCCC1)C(C)CC (stereo not drawn)	.	.	.	.	6.7
O=C(CNS(=O)(=O)c1ccc(Br)s1)N1CCN(c2ncccn2)CC1	24.6*	12.3	4.3	.	-0.7
O=C(COC(=O)/C=C/c1ccc(OC(F)F)cc1)Nc1ccc(S(=O)(=O)N2CCCC2)cc1	-1.9	-23.8	-6.9	28.7	1.6
Cc1ccc(C2=C(O)C(=O)C(c3ccc(C)cc3)=C(O)C2=O)cc1	40.5*	62.7*	65.1*	.	4.4
O=C(CNS(=O)(=O)c1ccc(Br)s1)NCCc1ccc(Cl)cc1	29.3*	-0.6	1.3	7.8	4.2
N#CC(=C1C=CC(=NO)C(Cl)=C1)c1ccc(Cl)cc1	37.6*	6.6	8.1	.	4.5
COC(=O)N1C[C@H](OCc2ccccc2)[C@H]2C[C@@H]1c1ccccc1O2	.	.	.	.	1.3
